Experimental data as given in ChEMBL document CHEMBL1938394, “Time-dependent slowly-reversible inhibition of monoamine oxidase A by N-substituted 1,2,3,6-tetrahydropyridines” (Bioorg Med Chem, 2011).

How the values were obtained:
[1] = target: T1, Amine oxidase [flavin-containing] A (Homo sapiens, UniProt P21397); test: Inhibition of human recombinant MAOA expressed in insect cells assessed as formation of 4-hydroxyquinoline at 0.5 uM preincubated for 1 hr before kynuramine substrate measured after 12 hrs of dialysis
T1 sequence (P21397 whole entry): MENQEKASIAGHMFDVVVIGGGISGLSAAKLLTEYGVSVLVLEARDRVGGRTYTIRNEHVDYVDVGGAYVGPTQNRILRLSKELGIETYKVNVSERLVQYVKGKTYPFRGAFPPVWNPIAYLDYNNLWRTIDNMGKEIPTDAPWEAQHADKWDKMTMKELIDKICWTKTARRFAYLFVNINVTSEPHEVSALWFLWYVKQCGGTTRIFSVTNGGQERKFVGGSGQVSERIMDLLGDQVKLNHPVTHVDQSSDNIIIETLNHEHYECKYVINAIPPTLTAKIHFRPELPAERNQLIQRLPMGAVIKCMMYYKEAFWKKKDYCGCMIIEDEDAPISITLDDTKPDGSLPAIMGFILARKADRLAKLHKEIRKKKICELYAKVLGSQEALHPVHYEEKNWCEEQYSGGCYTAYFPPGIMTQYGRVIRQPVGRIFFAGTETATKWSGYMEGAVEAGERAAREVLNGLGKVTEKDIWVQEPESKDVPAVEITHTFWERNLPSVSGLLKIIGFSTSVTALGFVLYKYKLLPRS
Procedure, shortened: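 MAO-A (0.005 mg/mL) in 0.1 M sodium phosphate pH 7.4 made isotonic with NaCl, preincubated 1 h at 37 °C without substrate with inhibitor (final volume 1 mL), then dialyzed overnight at 0 °C against 250 mL buffer. Activity in dialysate read as product formation at 310 nm with 150 μM kynuramine over 60 min at 37 °C. 4-Hydroxyquinoline quantified by calibration curve. Means ± SD, n = 3.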

[2] = target: T1, Amine oxidase [flavin-containing] A; test: Inhibition of human recombinant MAOA expressed in insect cells using kynuramine substrate after 60 mins
[3] = target: T2, Amine oxidase [flavin-containing] B (Homo sapiens, UniProt P27338); test: Inhibition of human recombinant MAOB expressed in insect cells using benzylamine hydrochloride as substrate after 30 mins
T2 sequence (P27338 whole entry): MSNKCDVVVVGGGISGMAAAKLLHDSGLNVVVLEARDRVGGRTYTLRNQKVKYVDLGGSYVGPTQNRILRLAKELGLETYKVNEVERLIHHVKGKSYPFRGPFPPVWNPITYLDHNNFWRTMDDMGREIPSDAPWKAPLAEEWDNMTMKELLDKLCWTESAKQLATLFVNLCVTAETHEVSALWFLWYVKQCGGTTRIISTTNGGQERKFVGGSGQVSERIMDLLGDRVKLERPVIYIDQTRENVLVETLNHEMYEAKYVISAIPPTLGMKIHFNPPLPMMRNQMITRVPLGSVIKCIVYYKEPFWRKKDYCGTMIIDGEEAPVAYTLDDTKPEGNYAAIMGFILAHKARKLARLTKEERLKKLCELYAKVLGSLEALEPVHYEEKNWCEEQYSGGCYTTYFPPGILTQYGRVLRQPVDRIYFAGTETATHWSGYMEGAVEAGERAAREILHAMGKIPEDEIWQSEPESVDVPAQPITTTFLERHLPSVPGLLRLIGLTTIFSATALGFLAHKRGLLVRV
Procedure, shortened: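 Human recombinant MAO-B (0.01 mg/mL) in 0.1 M isotonic phosphate buffer pH 7.4, inhibitor 0–7000 µM, benzylamine 1000 µM final, 30 min at 37 °C. Stopped with perchloric acid; benzaldehyde measured by reverse-phase HPLC with UV 254 nm. IC50 from sigmoidal log dose–response fit; triplicate, mean ± SD.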

[4] = species on record: Homo sapiens; test: Selectivity index, ratio of IC50 for human recombinant MAOB to IC50 for human recombinant MAOA
Procedure, shortened: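 MAO-A (0.005 mg/mL; 150 μM kynuramine, 60 min, 37 °C, […]) and MAO-B (0.01 mg/mL; 1000 μM benzylamine, 30 min, 37 °C, perchloric acid stop, benzaldehyde by HPLC-UV at 254 nm) in isotonic 0.1 M phosphate pH 7.4. Inhibitor 0–7000 μM. IC50s from sigmoidal log curves in triplicate. SI = MAO-B IC50 / MAO-A IC50.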

[5] = target: T1, Amine oxidase [flavin-containing] A; test: Mixed noncompetitive inhibition of human recombinant MAO-A assessed as dissociation constant for enzyme-inhibitor complex by Lineweaver-Burk plot analysis
Procedure, shortened: (§1)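 Human recombinant MAO-A (0.005 mg/mL) in 0.1 M sodium phosphate pH 7.4 made isotonic with NaCl, 37 °C, 30 min. Initial oxidation rates at four kynuramine levels (50–150 µM) without or with four inhibitor concentrations (range per compound, 5–1000 µM). Ki from Lineweaver–Burk plots and replots by linear regression; triplicate.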

[6] = target: T1, Amine oxidase [flavin-containing] A; test: Inhibition of human recombinant MAOA expressed in insect cells assessed as oxidation of kynuramine substrate at 6 mM measured after additional substrate added after 90 mins incubation; conditions: 1.5 h
Procedure, shortened: (§2)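 Recombinant human MAO-A incubated with kynuramine, with or without inhibitor. Product formation followed over time. A second equivalent of substrate (150 µM kynuramine) added at 90 min and fresh enzyme added at 120 min.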

[7] = target: T1, Amine oxidase [flavin-containing] A; test: Mixed noncompetitive inhibition of human recombinant MAO-A assessed as dissociation constant for enzyme-inhibitor-substrate complex by Lineweaver-Burk plot analysis; procedure, shortened: as §1
[8] = target: T1, Amine oxidase [flavin-containing] A; test: Inhibition of human recombinant MAOA expressed in insect cells assessed as oxidation of kynuramine substrate at 6 mM measured after additional enzyme added after 120 mins incubation; conditions: 2 h, 6000 µM; procedure, shortened: as §2
[9] = target: T1, Amine oxidase [flavin-containing] A; test: Competitive inhibition of human recombinant MAO-A assessed as dissociation constant for enzyme-inhibitor complex by Lineweaver-Burk plot analysis; procedure, shortened: as §1
[10] = target: T1, Amine oxidase [flavin-containing] A; test: Inhibition of human recombinant MAOA expressed in insect cells assessed as oxidation of kynuramine substrate at 2 mM measured after additional substrate added after 90 mins incubation; conditions: 1.5 h; procedure, shortened: as §2
[11] = target: T1, Amine oxidase [flavin-containing] A; test: Competitive inhibition of human recombinant MAO-A assessed as dissociation constant for enzyme-inhibitor-substrate complex by Lineweaver-Burk plot analysis; procedure, shortened: as §1
[12] = target: T1, Amine oxidase [flavin-containing] A; test: Inhibition of human recombinant MAOA expressed in insect cells assessed as oxidation of kynuramine substrate at 2 mM measured after additional enzyme added after 120 mins incubation; conditions: 2 h, 2000 µM; procedure, shortened: as §2
[13] = target: T1, Amine oxidase [flavin-containing] A; test: Inhibition of human recombinant MAOA expressed in insect cells assessed as oxidation of kynuramine substrate measured after additional substrate added after 90 mins incubation; conditions: 1.5 h
[14] = target: T1, Amine oxidase [flavin-containing] A; test: Inhibition of human recombinant MAOA expressed in insect cells using kynuramine as substrate at 50 uM preincubated up to 40 mins before kynuramine substrate addition measured after 30 mins; conditions: 0.5 h
Procedure, shortened: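 MAO-A preincubated at 37 °C in 0.1 M isotonic phosphate buffer pH 7.4 with inhibitor, or buffer control, for […]. Diluted 50-fold into buffer containing kynuramine, then incubated 30 min. Activity is % of control; mean ± SD, n = 3.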

Compound | IC50 [2] [µM] | IC50 [3] [µM] | Ratio IC50 [4] | inhibition (INH) [13] | other results
C#CCN(C)CCCOc1ccc(Cl)cc1Cl [CLORGILINE] | – | – | – | – | inhibition (INH) [1]: Active
CC1=CCN(CCc2ccccc2)CC1 | 623 | 1250 | 2 | – | Ki [5]: 408 µM; inhibition (INH) [6]: Active; Ki [7]: 2590 µM; inhibition (INH) [8]: Active
c1ccc(CCN2CCCCC2)cc1 [1-PHENETHYLPIPERIDINE] | 757 | 762 | 1 | – | Ki [9]: 121 µM; inhibition (INH) [10]: Active; Ki [11]: 3680 µM; inhibition (INH) [12]: Active
Fc1ccc(CCN2CC=CCC2)cc1 | 27.3 | 5270 | 193 | Not Active | –
COc1ccc(CCN2CC=CCC2)cc1 | 12 | 96.1 | 8 | Not Active | –
O=[N+]([O-])c1ccc(CCN2CC=CCC2)cc1 | 37.8 | 272 | 7.2 | Not Active | inhibition (INH) [14]: Active
